Source: ChEMBL document CHEMBL3871272, “Systemic optimization and structural evaluation of quinoline derivatives as transthyretin amyloidogenesis inhibitors” (Eur J Med Chem, 2016)
Active and inactive are the calls of the source. The rule behind the calls is not given here.

Assays:
Transthyretin [1] = target: T1, Transthyretin (Homo sapiens, UniProt P02766); assay: Inhibition of wild type TTR (unknown origin) assessed as inhibition of acid-mediated amyloidogenesis by measuring fibril formation at 7.2 uM preincubated with enzyme followed by amyloidogenesis stimulation by adjusting pH to 4.4 measured after 72 hrs relative to control; set-up: scale not given: the % may be the effect or the level left
Procedure, shortened: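 WT-TTR (3.6 µM, physiological level) was preincubated with inhibitor at 7.2 or 3.6 µM. The pH was then adjusted to 4.4 to trigger fibril formation, 37 °C, 72 h. Fibrils were expressed relative to untreated WT-TTR set at 100%.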

Transthyretin [2] = target: T1, Transthyretin; assay: Inhibition of wild type TTR (unknown origin) assessed as inhibition of acid-mediated amyloidogenesis by measuring fibril formation at 3.6 uM preincubated with enzyme followed by amyloidogenesis stimulation by adjusting pH to 4.4 measured after 72 hrs relative to control; set-up: scale not given: the % may be the effect or the level left
Procedure, shortened: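 WT-TTR (3.6 μM, physiological concentration) preincubated with inhibitor (3.6 or 7.2 μM), then fibril formation triggered by adjusting pH to 4.4; incubated 37 °C, 72 h. Fibril formation expressed as percent of untreated WT-TTR (100%).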

Transthyretin [3] = target: T1, Transthyretin; assay: Inhibition of wild type TTR (unknown origin) assessed as inhibition of acid-mediated amyloidogenesis by measuring fibril formation preincubated with enzyme followed by amyloidogenesis stimulation by adjusting pH to 4.4 measured after 72 hrs relative to control
[4] = Tmax in Sprague-Dawley rat at 2 mg/kg, iv administered as single dose by HPLC/MS/MS method; type: ADME, organism-based; settings: in vivo
Procedure, shortened: (§1)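 Male SD rats, fasted overnight, four animals, single tail-vein IV dose of 2 mg/kg. Dosing solution 1 mg/mL in 10% DMSO, 40% PEG400, 50% saline. Plasma concentrations were measured over time. Parameters were calculated per animal and averaged.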

[5] = Tmax in Sprague-Dawley rat at 5 mg/kg, po administered as single dose via oral gavage by HPLC/MS/MS method; type: ADME, organism-based; settings: in vivo
Procedure, shortened: (§2)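 Five overnight-fasted male SD rats received a single 5 mg/kg dose by gavage needle. Dosing solution 2.5 mg/mL in 10% DMSO, 40% PEG400, 50% saline. Plasma concentration-time profiles were obtained, and parameters were calculated for each animal and then averaged.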

[6] = Cmax in Sprague-Dawley rat at 2 mg/kg, iv administered as single dose by HPLC/MS/MS method; type: ADME, organism-based; set-up: dose 2 mg/kg, route intravenous; settings: in vivo; procedure, shortened: as §1
[7] = Cmax in Sprague-Dawley rat at 5 mg/kg, po administered as single dose via oral gavage by HPLC/MS/MS method; type: ADME, organism-based; settings: in vivo; procedure, shortened: as §2
[8] = Terminal half life in Sprague-Dawley rat at 2 mg/kg, iv administered as single dose by HPLC/MS/MS method; type: ADME, organism-based; settings: in vivo, read-out: beta t1/2 (converted); procedure, shortened: as §1
[9] = Terminal half life in Sprague-Dawley rat at 5 mg/kg, po administered as single dose via oral gavage by HPLC/MS/MS method; type: ADME, organism-based; settings: in vivo, read-out: beta t1/2 (converted); procedure, shortened: as §2
[10] = AUC (0 to t) in Sprague-Dawley rat at 2 mg/kg, iv administered as single dose by HPLC/MS/MS method; type: ADME, organism-based; settings: in vivo
Procedure, shortened: (§3)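 Male Sprague-Dawley rats, fasted overnight, 4 animals. Single 2 mg/kg IV dose via tail vein, given as a 1 mg/mL solution in 10% DMSO, 40% PEG400 and 50% saline. Plasma was processed by vigorous mixing and centrifugation at 12,000 g for 10 min, with an internal standard added, then analysed by RP-HPLC. Parameters were calculated for each animal and averaged.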

[11] = AUC (0 to t) in Sprague-Dawley rat at 5 mg/kg, po administered as single dose via oral gavage by HPLC/MS/MS method; type: ADME, organism-based; settings: in vivo
Procedure, shortened: as §3, with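 “overnight, 5” for “overnight, 4”, “Single 5” for “Single 2”, “mg/kg oral” for “mg/kg IV”, “dose by gavage needle,” for “dose via tail vein,”, “a 2.5” for “a 1”, “by” for “by vigorous”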

[12] = Plasma clearance in Sprague-Dawley rat at 2 mg/kg, iv administered as single dose by HPLC/MS/MS method; type: ADME, organism-based; procedure, shortened: as §1
[13] = Volume of distribution at steady state distribution in Sprague-Dawley rat at 2 mg/kg, iv administered as single dose by HPLC/MS/MS method; type: ADME, organism-based; settings: in vivo, read-out: Vdss; procedure, shortened: as §1
[14] = Oral bioavailability in Sprague-Dawley rat at 5 mg/kg administered as single dose by HPLC/MS/MS method; type: ADME, organism-based; settings: in vivo
Procedure, shortened: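 Bioavailability was taken from dose-normalized AUC0-∞ after oral (5 mg/kg, gavage, n=5) versus IV (2 mg/kg, tail vein, n=4) dosing in fasted male SD rats. Vehicle: 10% DMSO, 40% PEG400, 50% saline.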

[15] = AUC (0 to infinity) in Sprague-Dawley rat at 2 mg/kg, iv administered as single dose by HPLC/MS/MS method; type: ADME, organism-based; set-up: dose 2 mg/kg, time infinity, route intravenous; settings: in vivo; procedure, shortened: as §3
[16] = AUC (0 to infinity) in Sprague-Dawley rat at 5 mg/kg, po administered as single dose via oral gavage by HPLC/MS/MS method; type: ADME, organism-based; settings: in vivo
Procedure, shortened: as §3, with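 “overnight, 5” for “overnight, 4”, “Single 5” for “Single 2”, “mg/kg oral” for “mg/kg IV”, “dose by gavage needle,” for “dose via tail vein,”, “a 2.5” for “a 1”, “by” for “by vigorous”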

[17] = test system: Transthyretin (Homo sapiens), P02766 [V50M]; assay: Inhibition of TTR V30M mutant (unknown origin) assessed as inhibition of acid-mediated amyloidogenesis by measuring fibril formation at 7.2 uM preincubated with enzyme followed by amyloidogenesis stimulation by adjusting pH to 4.4 measured after 72 hrs relative to control; set-up: scale not given: the % may be the effect or the level left
Procedure, shortened: (§4)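 V30M-TTR (3.6 μM) preincubated with inhibitor (3.6 or 7.2 μM), then fibril formation triggered by adjusting pH to 4.4; incubated 37 °C, 72 h. Fibril formation expressed as percent of untreated V30M-TTR (100%).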

[18] = test system: Transthyretin (Homo sapiens), P02766 [V50M]; assay: Inhibition of TTR V30M mutant (unknown origin) assessed as inhibition of acid-mediated amyloidogenesis by measuring fibril formation at 3.6 uM preincubated with enzyme followed by amyloidogenesis stimulation by adjusting pH to 4.4 measured after 72 hrs relative to control; set-up: scale not given: the % may be the effect or the level left; procedure, shortened: as §4
Transthyretin [19] = target: T1, Transthyretin; assay: Inhibition of wild type TTR (unknown origin) assessed as inhibition of acid-mediated amyloidogenesis by measuring reduction in fibril formation at 3.6 uM preincubated with enzyme followed by amyloidogenesis stimulation by adjusting pH to 4.4 measured up to 120 hrs relative to control
Procedure, shortened: (§5)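 Time-course version of the acid-mediated fibril formation assay: inhibitor at a concentration equal to the TTR tetramer (3.6 μM), preincubated with TTR, then acidified to pH 4.4. Fibril formation followed over 120 h instead of at a fixed 72 h, relative to untreated TTR.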

Transthyretin [20] = target: Transthyretin (Homo sapiens, UniProt P02766, V50M); assay: Inhibition of TTR V30M mutant (unknown origin) assessed as inhibition of acid-mediated amyloidogenesis by measuring fibril formation preincubated with enzyme followed by amyloidogenesis stimulation by adjusting pH to 4.4 measured after 72 hrs relative to control
[21] = test system: Transthyretin (Homo sapiens), P02766 [V50M]; assay: Inhibition of TTR V30M mutant (unknown origin) assessed as inhibition of acid-mediated amyloidogenesis by measuring reduction in fibril formation at 3.6 uM preincubated with enzyme followed by amyloidogenesis stimulation by adjusting pH to 4.4 measured up to 120 hrs relative to control; procedure, shortened: as §5

Compound: Cc1cc(/C=C/c2ccc3cc(N)ccc3n2)cc(C)c1O
- Activity (Transthyretin [1]): 26.8%
- Activity (Transthyretin [2]): 51.3%

Compound: Cc1cc(C#Cc2ccc3cc(O)ccc3n2)cc(C)c1O
- Activity (Transthyretin [1]): 9.6%
- Activity (Transthyretin [2]): 32.1%
- IC50 (Transthyretin [3]): 2590 nM

Compound: CCc1cc(C#Cc2ccc3ccccc3n2)ccc1O
- Activity (Transthyretin [1]): 99%

Compound: Cc1cc(C#Cc2ccc3cc(N)ccc3n2)cc(C)c1O
- Activity (Transthyretin [1]): 4.8%
- Activity (Transthyretin [2]): 17.9%
- IC50 (Transthyretin [3]): 1900 nM
- Tmax [4]: 4.98 min
- Tmax [5]: 2.45 h
- Cmax [6]: 3110 ng/mL
- Cmax [7]: 138 ng/mL
- half-life [8]: 2.71 h
- half-life [9]: 1.59 h
- AUC(0-t) [10]: 1330 ng·h/mL
- AUC(0-t) [11]: 226 ng·h/mL
- clearance [12]: 25.1 mL/min/kg
- Vd [13]: 1.48 L/kg
- bioavailability [14]: 6.89%
- AUC(0-inf) [15]: 1350 ng·h/mL
- AUC(0-inf) [16]: 232 ng·h/mL

Compound: CCc1cc(C#Cc2ccc3ccccc3n2)cc(CC)c1O
- Activity (Transthyretin [1]): 93.4%

Compound: Cc1cc(C#Cc2ccc3cc([N+](=O)[O-])ccc3n2)cc(C)c1O
- Activity (Transthyretin [1]): 3.6%
- Activity (Transthyretin [2]): 20.9%
- IC50 (Transthyretin [3]): 2060 nM

Compound: Oc1ccc(C#Cc2ccc3ccccc3n2)cc1
- Activity (Transthyretin [1]): 73.9%

Compound: Cc1cc(C#Cc2ccc3ccccc3n2)cc(C)c1O
- Activity (Transthyretin [1]): 10.2%
- Activity (Transthyretin [2]): 25.6%
- IC50 (Transthyretin [3]): 2180 nM

Compound: Cc1cc(/C=C/c2ccc3ccccc3n2)cc(C)c1O
- Activity (Transthyretin [1]): 26.3%

Compound: Cc1cc(/C=C/c2ccc3cc([N+](=O)[O-])ccc3n2)cc(C)c1O
- Activity (Transthyretin [1]): 92.9%

Compound: O=C(O)c1ccc2nc(-c3cc(Cl)cc(Cl)c3)oc2c1
- Activity (Transthyretin [1]): 1%
- Activity (Transthyretin [2]): 14.8%
- Activity [17]: 3.2%
- Activity [18]: 17%
- inhibition (Transthyretin [19]): Active

Compound: Cc1cc(/C=C/c2cc3ccc(O)cc3nc2Cl)cc(C)c1O
- Activity (Transthyretin [1]): 0.9%
- Activity (Transthyretin [2]): 17.7%
- IC50 (Transthyretin [3]): 1490 nM
- Activity [17]: 5%
- Activity [18]: 16.6%
- IC50 (Transthyretin [20]): 1630 nM
- inhibition (Transthyretin [19]): 7 to 23%
- inhibition [21]: > 80%
- Tmax [4]: 4.98 min
- Tmax [5]: 0.598 h
- Cmax [6]: 2380 ng/mL
- Cmax [7]: 665 ng/mL
- half-life [8]: 2.75 h
- half-life [9]: 3.36 h
- AUC(0-t) [10]: 4510 ng·h/mL
- AUC(0-t) [11]: 2840 ng·h/mL
- clearance [12]: 7.34 mL/min/kg
- Vd [13]: 1.13 L/kg
- bioavailability [14]: 27.2%
- AUC(0-inf) [15]: 4590 ng·h/mL
- AUC(0-inf) [16]: 3120 ng·h/mL

Compound: Cc1cc(/C=C/c2cc3ccccc3nc2Cl)cc(C)c1O
- Activity (Transthyretin [1]): 2.3%
- Activity (Transthyretin [2]): 33.2%

Compound: CC(C)c1cc(C#Cc2ccc3ccccc3n2)ccc1O
- Activity (Transthyretin [1]): 97.3%

Compound: COc1ccc2nc(C#Cc3cc(C)c(O)c(C)c3)ccc2c1
- Activity (Transthyretin [1]): 22.1%
